In ChEMBL document CHEMBL1144149, “DNA polymerase beta inhibitors from Tetracera boiviniana” (J Nat Prod, 1999):

Columns and labels:
[1] = system: P388D1; test: Potentiation of 75 nM bleomycin induced cytotoxicity in mouse P388D1 cells at 10 uM assessed as cell viability after 6 hrs by trypan blue exclusion assay; type: functional
Outline: (§1)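 P-388D1 suspension cells were grown in DMEM (4500 mg glucose/L) with 10% donor horse serum and antibiotics at 37 °C in 5% CO2. Cells at ca. 5 × 10^5 cells/mL were stabilized for 1 h, then exposed to compound alone or together with 75 nM bleomycin (blenoxane) for 6 h. Final DMSO was 0.25%. Viability was read by trypan blue exclusion as % of control.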

[2] = target: DNA polymerase beta (Rattus norvegicus) (UniProt P06766); conditions: 50 ug/mL
[3] = target: DNA polymerase beta (Rattus norvegicus) (UniProt P06766); conditions: 10 ug/mL
[4] = Cytotoxicity against mouse P388D1 cells at 10 uM after 6 hrs by trypan blue exclusion assay; type: functional; outline: as §1

SMILES: C=C(C)[C@@H]1CC[C@]2(C(=O)O)CC[C@]3(C)[C@H](CC[C@@H]4[C@@]5(C)CC[C@H](O)C(C)(C)[C@@H]5CC[C@]43C)[C@@H]12 [BETULINIC ACID]
- Activity [1]: 70%
- inhibition [2]: 96%
- inhibition [3]: 63%
- Activity [4]: 99%
